Assay: Toxicity liver stage against HepG2, at 10uM
Assay type: cell-based
Parameters: test concentration 10 uM, cell line HepG2-A16-CD81EGFP
Settings: human, HepG2-A16-CD81EGFP cells; read-out: INHIBITION
Method in brief: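 Uninfected HepG2-A16-CD81EGFP cells, 3 × 10^3 per well, 1536-well, plated on prespotted compound at 10 μM final, parasite-free screening media added to match infected plates; puromycin 10 μM positive, DMSO 0.5% negative; run in parallel with 48 h PbLuc assay at 37 °C, 5% CO2; viability by CellTiter-Glo luminescence, normalized to controls.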

| SMILES | cytotoxicity at 10 µM |
| --- | --- |
| CSc1ccccc1C(=O)C1CCCN(Cc2ccccn2)C1 (stereo not given) | -6.12% |
| CSCCC(=O)N1CC[C@@H](N2CCN(c3ccccc3F)CC2)[C@H](O)C1 | -91.4% |
| CC(C)(C)CC(=O)N1CC[C@H]2NC(=O)N(Cc3ccccc3)C(=O)[C@H]21 | -0.171% |
| CCc1noc(-c2cccc(OCC(=O)NC(C)C)c2)n1 | -6.53% |
| COCCCNC(=O)Cn1c(C)cc(=O)n2nc(-c3cccs3)nc12 | 2.05% |
| Cc1ccc2oc(SCC(=O)NC(C)(C)C)nc2n1 | -0.3% |
| O=C1COc2cc(S(=O)(=O)NCCC3=CCCCC3)c(Cl)cc2N1 | 18.6% |
| CCCS(=O)(=O)N1CC(=O)N(CCCc2ccccc2)CC(O)C1 (stereo not given) | -17% |
| COC(=O)CNC(=O)Cn1ccc2cccc(OC)c21 | -34.9% |
| Cc1ccccc1NC(=O)NCC(C)(O)c1cccs1 (stereo not given) | 8.5% |
| O=C(c1cc(C2CC2)on1)N1CCC(Oc2ncccc2Cl)CC1 | 5.37% |
| O=C1[C@@H]2CCN(CC3CC3)C[C@@H]2OCCN1c1ccsc1 | 10.5% |
| CC1c2ncc(Cn3cncn3)n2CCN1C(=O)N(C)C (stereo not given) | 0.267% |
| COCC(=O)N1CC[C@H]2OCC[C@@]2(c2nc(C)no2)C1 | -0.461% |
| CSc1ccc(NC(=O)Nc2ccc3c(c2)N(S(C)(=O)=O)CC3)cc1 | 48.5% |
| CN(Cc1ccccn1)C(=O)[C@]12COC[C@H]1CN(Cc1cnn(C)c1)C2 | -9.74% |
| CN1CCCc2c1nc1c(c2N)CCC1 | 10.2% |
| Cc1cnc(NC(=O)C(C)n2ccc(C(F)(F)F)n2)s1 (stereo not given) | 1.75% |
| O=S(=O)(c1cc(F)ccc1F)n1cc(Cl)cn1 | 4.52% |
| CN(CCc1cn[nH]c1)C(=O)CCc1ccc(Cl)cc1 | 1.82% |
| COc1ccccc1C1Cn2c(C)cnc2CN1Cc1ccc(C)nc1 (stereo not given) | -3.18% |
| O=C(c1ccccn1)N1Cc2ccccc2OC2(CCOCC2)C1 | -12.9% |

| SMILES | cytotoxicity at 10 µM |
| --- | --- |
| Cc1nc(C(=O)N(C)[C@@H]2CCC[C@@H](Oc3ccccc3)[C@@H]2O)co1 | -22.6% |
| CC(C)S(=O)(=O)N1CCC(c2cc3n(n2)[C@@H](C(F)(F)F)C[C@@H](C)N3)CC1 | -13.5% |
| CS(=O)(=O)c1snnc1C1CCN(Cc2cccnc2)CC1 | -11.2% |
| O=C(NCCCn1cccn1)C1COCC(=O)N1Cc1ccccc1 (stereo not given) | -8.57% |
| Cc1ccccc1-n1ccnc1S(=O)(=O)Cc1nsc(N(C)C)n1 | 2.56% |
| COc1ccc(-n2cc(CNC(=O)c3ccc[nH]3)nn2)cc1 | -10.9% |
| Clc1cc(Cl)cc(CN2CCC(NCc3ncc[nH]3)CC2)c1 | 18.4% |
| CC(C)c1ccc(CNC(c2ccc(F)cn2)C(C)C)cc1 (stereo not given) | -4.45% |
| Cc1nc(COC(=O)c2cccc3c2OCCO3)cs1 | 1.4% |
| COC1CCN(S(=O)(=O)N2CCCC2c2ccco2)CC1 (stereo not given) | 11% |
| CCC(C#N)NC(=O)CCCOc1cccc(C(C)=O)c1 (stereo not given) | -35.1% |
| CCc1csc(C2CCCN(C(=O)c3ccc(=O)n(C)n3)C2)n1 (stereo not given) | -44.1% |
| O=C1CN(c2ccc(C(=O)N3CCc4ccccc43)cn2)CCN1 | 2.66% |
| CCCn1nnnc1COC(=O)C1COc2ccccc2O1 (stereo not given) | 3.72% |
| O=C1N(CC2CC2)C(c2cncs2)NC12CCCC2 (stereo not given) | -3.84% |
| O=C(Nc1ccccc1)C1CCN(C(=O)COc2ccccc2F)CC1 | 8.94% |
| CC(C)N(C)CC(=O)Nc1ccc(-n2ccc(C(N)=O)n2)cc1 | -3.54% |
| CN(Cc1cccc(C(N)=O)c1)c1ncc(C(N)=O)cc1Cl | -3.73% |
| CN(Cc1ccc2c(c1)OCO2)C(=O)c1ccn(C)c(=O)c1 | 3.01% |
| OC(CN1CC(n2cccn2)C1)c1ccc2c(c1)OCCO2 (stereo not given) | -19% |
| Clc1cnccc1N1CCC(OC2CCOCC2)CC1 | -0.439% |
| COc1ccc(OC)c(C(C)NC(=O)Nc2nnc(C)s2)c1 (stereo not given) | 14.7% |

| SMILES | cytotoxicity at 10 µM |
| --- | --- |
| COc1ccc(CNC(=O)NCc2nc(C)c(C)s2)cn1 | 8.73% |
| CCN(Cc1ccoc1)C(=O)NC1CCN(CC2CCCC2)CC1 | -6.11% |
| CN(Cc1ccccc1NCc1cccnc1)C(=O)c1cccs1 | 0.205% |
| CCN(Cc1ccoc1)C(=O)c1cc2c(c(S(N)(=O)=O)c1)CCC2 | -4.97% |
| Cn1cc(CCNC(=O)C2(c3cccc(Cl)c3)CC2)cn1 | 0.33% |
| CCOc1ccc(CNC(=O)N(C)Cc2ncnn2C)cc1C | -16% |
| Cc1ccc(C2CCCCCN2CCCS(C)(=O)=O)o1 (stereo not given) | -4.3% |
| CN(Cc1cnn(C)c1)C(CO)c1cccc(Br)c1 (stereo not given) | -2.86% |
| O=C(CNc1cccc(CC(F)(F)F)c1)NCc1ccco1 | -46.3% |
| CN(C)Cc1ccc(CNC(=O)NCC2(C)CCCS2)cc1 (stereo not given) | -12.9% |
| CC(C)n1nccc1NC(=O)CN1CCc2sccc2C1 | 0.583% |
| CCOC(C)c1noc(CN(C)C(=O)c2ccncc2)n1 (stereo not given) | 14.5% |
| O=C(NC1CCc2ccccc2C1)N1CCN(C(=O)C2CCC2)CC1 (stereo not given) | -5.59% |
| CN(C(=O)c1cccc(C(=O)NS(C)(=O)=O)c1)c1ccccc1 | -2.35% |
| O=C(c1cnccn1)N1CCc2ncc(CN3CCOCC3)n2CC1 | -77% |
| CCOC[C@@H]1CCC[C@@]12CN(Cc1cccnc1)CCO2 | -65.7% |
| O=C(c1cccs1)N1CCC2(CC1)CN(c1cncnc1)C(=O)CO2 | -67.7% |
| Cc1cc(C(=O)N2CC[C@H]3C[C@H](c4ccncn4)O[C@@H]3C2)c(C)[nH]1 | -70.1% |
| Nc1cc(C(=O)N2CCCC(C(=O)CCc3ccccc3)C2)ccn1 (stereo not given) | -6.97% |
| Cc1nn(CC(=O)O)c(C)c1NS(=O)(=O)c1cc2ccccc2s1 | -7.07% |
| Cc1ccc2cc(CN(C)Cc3ccncn3)c(=O)[nH]c2c1 | 10.3% |
| Cn1cc(CN2CCC(Cn3cc(-c4ccccc4)nn3)CC2)cn1 | 9.47% |

| SMILES | cytotoxicity at 10 µM |
| --- | --- |
| c1ccc(-c2nc3c(c(NCc4n[nH]c5c4CCC5)n2)CCNC3)cc1 | -12.8% |
| Cc1nc(C2CCCNC2)cc(N(Cc2nccn2C)C2CC2)n1 (stereo not given) | -3.42% |
| CN(CCc1cnn(C)c1)C(=O)C(c1ccccc1F)N(C)C (stereo not given) | 3.11% |
| O=C(NCCCO)c1cnc(-c2ccccc2)nc1O | -7.11% |
| CCCc1nc(C)c(CNc2nc(C)nc3oc(C)nc23)s1 | -44.6% |
| c1ccc(Oc2nccc3occc23)c(CN2CCCCC2)c1 | -10.1% |
| CCCC(=O)N(Cc1ccncc1)C(C)CC (stereo not given) | 9.66% |
| COc1cccc(OCCN2CC[C@@](O)(C3CCOCC3)[C@H](C)C2)c1 | -7.03% |
| OCc1ccc(CN2CCC(n3cc(C4CCCCC4)nn3)CC2)o1 | 1.02% |
| Cc1nccn1CCN(C)C(=O)C1CCN(C(=O)C2CCCC2)CC1 | -4.06% |
| CC[C@@H](CO)NC(=O)c1cc(COc2ccc(OC)cc2Cl)[nH]n1 | -34.4% |
| O=C(Nc1ccc(S(=O)(=O)Nc2ccccc2)cc1)N1CCCC1 | 10.9% |
| COC(=O)NCC(=O)N(C)Cc1csc(-c2cccs2)n1 | -2.67% |
| Nc1nc2c(c(N3CCCC(CN4CCCC4=O)C3)n1)CCNCC2 (stereo not given) | 14.6% |
| CC(C)(O)CCc1cccc(C(=O)N[C@H](C(N)=O)c2ccccc2)c1 | -4.21% |
| CN(Cc1cn(C2CCNCC2)nn1)CC1CCCO1 (stereo not given) | -4.76% |
| c1ccc2c(c1)CC(N1CCCN(Cc3cccc4nonc34)CC1)C2 | -2.37% |
| CC(C)Oc1ccc(CNC(=O)NCC(C)(C)C(N)=O)cc1F | -24.8% |
| Cc1nc(CN2CCCC2c2noc(C3CC3)n2)oc1C (stereo not given) | -8.13% |
| CCc1ccc(CNc2cc(N3CCCC3CO)ncn2)s1 (stereo not given) | -13% |
| COc1ncccc1NC(=O)NC1CCOc2ccccc21 (stereo not given) | -7.62% |
| Cc1ccc(C(=O)N2CCC(Oc3ccc(F)cc3F)CC2)c(=O)[nH]1 | 7.63% |

| SMILES | cytotoxicity at 10 µM |
| --- | --- |
| O=C(Cc1n[nH]c2ccccc12)N1CCC(Nc2cccnn2)CC1 | -7.44% |
| Cc1cnn(CC2CCCN2C(=O)c2cnc3n[nH]c(C)c3c2)c1 (stereo not given) | 8.73% |
| CC(C)c1nnc2n1CCN(C(=O)c1ccc(CN(C)C)cc1)C2 | 5.2% |
| Cc1nnc(N2CCC(CN(C)C(C)C)CC2)c(C#N)c1C | 3.63% |
| c1nc(CCC2CCCN2)cc(N2CCCOCC2)n1 (stereo not given) | 3.91% |
| CN(C)C(=O)C1OC2(CCN(c3ncc(F)cn3)CC2)c2ccccc21 (stereo not given) | 6.27% |
| O=C(NCC1OCCc2cn(CC3CCOCC3)nc21)c1ccsc1 (stereo not given) | 4.84% |
| Cn1ncc2c1CN(Cc1ccccc1F)CC2COCC1CC1 (stereo not given) | 1.47% |
| CN(Cc1cccnc1)C1CC2(CCN(c3ncc(F)cn3)CC2)C1 | 18% |
| FC1(F)CCN(Cc2ccncc2)CC12CCN(Cc1ccccn1)C2 (stereo not given) | 10.2% |
| c1ccn(Cc2noc3c2CN(Cc2ccsc2)CC3)c1 | 9.37% |
| Cn1cnc(S(=O)(=O)N2C[C@H]3CN(Cc4cccnc4)C[C@H]3C2)c1 | 8.46% |
| CN(C)c1ncc(C2Nc3cc(Cl)ccc3C3=NCCCN32)cn1 (stereo not given) | -32% |
| Cc1cc(S(=O)(=O)NCC(C)(C)N)c(F)cc1F | 3.8% |
| c1cc(COC[C@]23COC[C@H]2CN(CC2CCC2)C3)ccn1 | -77.1% |
| Cn1cc(C2CC(=O)NC23CCN(CC2CC2)CC3)cn1 (stereo not given) | -7.28% |
| COCCN1C(=O)CCC12CCCN(Cc1nccs1)CC2 (stereo not given) | -85.1% |
| Cn1nnc2c1C(COCc1ccccn1)CN(Cc1ccoc1)C2 (stereo not given) | 5.94% |
| CN1CC(=O)N(c2ccccc2)CC12CCN(CC1CC1)C2 (stereo not given) | 4.42% |
| c1ccc(CN2C[C@@H]3COC[C@]3(COCc3ccncc3)C2)nc1 | -76.1% |
| CO[C@@H]1CCN(S(=O)(=O)c2cn(C)cn2)[C@H]1Cc1cnn(C)c1 | 4.56% |
| O=C(Nc1ccccc1)N1C2CCC(O)(CC2)C1CN1CCOCC1 (stereo not given) | 10% |

— ChEMBL document CHEMBL4513216, “Probing the Open Global Health Chemical Diversity Library for Multistage-Active Starting Points for Next-Generation Antimalarials” (ACS Infect Dis, 2020)
